Experimental data collected from several papers.
Read-out: microbial growth

The MIC of `C/C=C/C/C=C/CCC(=O)[C@H]1O[C@H]1C(N)=O` is reported as 10 to 12 µM (Saccharomyces cerevisiae).
The MIC of `CC(=O)Nc1ccc(-c2nc(-c3ccc(Oc4ccccc4)cc3)no2)cc1` is reported as > 50 mg/L (Clostridioides difficile; broth dilution; 48 h).
The MIC of `Oc1c(F)cc(-c2nc(-c3ccc(Oc4ccc(C(F)(F)F)cc4)cc3)no2)cc1F` is reported as 2 to 4 mg/L (Clostridioides difficile; broth dilution; ATCC43255; 48 h).
For `Cc1ccc(C)n1-c1ccc(-c2nnc(-c3cccc([N+](=O)[O-])c3)[nH]2)cc1`, the MIC was 31.2 mg/L (Saccharomyces cerevisiae; broth dilution; ATCC9763).
With `Clc1ccccc1C(c1ccccc1)(c1ccccc1)n1ccnc1` the MIC was 20 to 25 µM (Saccharomyces cerevisiae).
`Cc1ccc(C)n1-c1ccc(-c2nnco2)cc1` has an MIC of 125 mg/L (Saccharomyces cerevisiae; broth dilution; ATCC9763).
`OC(Cn1cncn1)(Cn1cncn1)c1ccc(F)cc1F` gave an MIC of 4 mg/L (Saccharomyces cerevisiae).
`CNc1ccc(-c2nc(-c3ccc(Oc4ccccc4)cc3)no2)cc1` has an MIC of 8 mg/L (Clostridioides difficile; broth dilution; 48 h).
`Cc1ccc(C)n1-c1ccc(C(=O)NNC=O)cc1` gave an MIC of 250 mg/L (Saccharomyces cerevisiae; broth dilution; ATCC9763).
For `Oc1ccc(-c2nc(-c3ccc(Oc4ccc(C(F)(F)F)cc4)cc3)no2)cc1F`, the MIC was 2 to 4 mg/L (Clostridioides difficile; broth dilution; ATCC43255; 48 h).
The MIC of `O=[N+]([O-])c1ccc(-c2nc(-c3ccc(Oc4ccccc4)cc3)no2)cc1` is reported as 8 mg/L (Clostridioides difficile; broth dilution; 48 h).
With `Cc1cc(C)n(C(=O)c2ccc(-n3c(C)ccc3C)cc2)n1` the MIC was > 500 mg/L (Saccharomyces cerevisiae; broth dilution; ATCC9763).
For `Cl.NCc1ccc(Oc2ccc(-c3noc(-c4ccc(O)cc4)n3)cc2)cc1`, the MIC was 6 mg/L (Clostridioides difficile; broth dilution; 48 h).
With `CC[C@@H]([C@H](C)O)n1ncn(-c2ccc(N3CCN(c4ccc(OC[C@@H]5CO[C@@](Cn6cncn6)(c6ccc(F)cc6F)C5)cc4)CC3)cc2)c1=O` the MIC was < 0.3 µM (Saccharomyces cerevisiae; BY4743; 72 h).
The MIC of `Cc1ccc(C)n1-c1ccc(-c2nnc(-c3ccccc3Cl)[nH]2)cc1` is reported as 8 mg/L (Saccharomyces cerevisiae; broth dilution; ATCC9763).
`Oc1ccc(-c2nc(-c3ccc(Oc4ccc(I)cc4)cc3)no2)cc1` gave an MIC of 8 to 128 mg/L (Clostridioides difficile; broth dilution; ATCC43255; 48 h).
`Oc1ccc(-c2nc(-c3ccc(Oc4ccccc4)cc3)no2)cc1` has an MIC of 6 mg/L (Clostridioides difficile; broth dilution; 48 h).
